SMILES strings stand for the structures.

For data set [1], the system named is Rat. In words: concentration in plasma after dosing. To be noted: dosed: Wyeth-14643, 2.0 mg/kg, iv, Male, Sprague-Dawley.
The subject of data set [2] is Rat. Briefly: concentration in plasma after dosing. To be noted: dosed: Wyeth-14643, 5.0 mg/kg, oral, Male, Sprague-Dawley.
For data set [3], the system named is Rat. In words: concentration in plasma after dosing. The note with it: 3 h; dosed: Wyeth-14643; 2.0 mg/kg; oral; Male; Sprague-Dawley.
For data set [4], the system named is Rat. Briefly: concentration in plasma after dosing. The note with it: 5 min; dosed: Wyeth-14643; 2.0 mg/kg; oral; Male; Sprague-Dawley.
Data set [5] relates to Rat. Briefly: concentration in plasma after dosing. The note with it: 3 h; dosed: Wyeth-14643; 2.0 mg/kg; oral; Male; Sprague-Dawley. The source holds these as a separate data set.
Data set [6] relates to Rat. Briefly: concentration in thymus after dosing. To be noted: 6 h; dosed: Bis 2-Chloroethoxy Methane; 20 mg/kg; iv; Male; F344.
The test system of data set [7] is Rat. Briefly: concentration in thymus after dosing. The note with it: 4 h; dosed: Bis 2-Chloroethoxy Methane; 20 mg/kg; iv; Female; F344.
Data set [8] relates to Rat. In words: concentration in liver after dosing. To be noted: 1 h; dosed: Bis 2-Chloroethoxy Methane; 20 mg/kg; iv; Male; F344.
Data set [9] deals with Rat. In words: concentration in plasma after dosing. To be noted: 3 h; dosed: Bis 2-Chloroethoxy Methane; 20 mg/kg; iv; Female; F344.
Data set [10] deals with Rat. Briefly: concentration in brain after dosing. The note with it: 1 h; dosed: Fluorotelomer alcohol 8+2; 80 mg/kg; oral; Female; Harlan Sprague Dawley.
Data set [11] concerns Rat. Briefly: concentration in plasma after dosing. The note with it: dosed: Fluorotelomer alcohol 8+2, 12 mg/kg, oral, Male, Harlan Sprague Dawley.
The test system of data set [12] is Rat. In words: concentration in plasma after dosing. To be noted: dosed: Fluorotelomer alcohol 8+2, 12 mg/kg, oral, Male, Harlan Sprague Dawley. This is another data set of the same source.
Data set [13] relates to Rat. Briefly: concentration in kidney after dosing. To be noted: 0.5 h; dosed: Fluorotelomer alcohol 8+2; 80 mg/kg; oral; Female; Harlan Sprague Dawley.
In data set [14] the test system is Rat. In words: concentration in plasma after dosing. To be noted: 3 h; dosed: Di-n-butyl phthalate; 50 mg/kg; oral; Male; Sprague-Dawley.
The test system of data set [15] is Rat. In words: concentration in plasma after dosing. To be noted: 10 min; dosed: Di-n-butyl phthalate; 20 mg/kg; iv; Male; Sprague-Dawley.
Data set [16] deals with Rat. In words: concentration in plasma after dosing. The note with it: 10 h; dosed: Di-n-butyl phthalate; 50 mg/kg; oral; Male; Sprague-Dawley.
Data set [17] deals with Rat. In words: concentration in plasma after dosing. To be noted: 6 h; dosed: Di-n-butyl phthalate; 100 mg/kg; oral; Male; Sprague-Dawley.
Data set [18] relates to Rat. Briefly: concentration in plasma after dosing. To be noted: 24 h; dosed: Di-n-butyl phthalate; 100 mg/kg; oral; Male; Sprague-Dawley.
Data set [19] relates to Rat. In words: concentration in kidney after dosing. To be noted: 3360 h; dosed: Perfluorodecanoic acid; 10 mg/kg; oral; Female; Harlan Sprague Dawley.
In data set [20] the test system is Rat. In words: concentration in brain after dosing. The note with it: 864 h; dosed: Perfluorodecanoic acid; 10 mg/kg; oral; Female; Harlan Sprague Dawley.
Data set [21] has as its system Rat. Briefly: concentration in liver after dosing. To be noted: 3360 h; dosed: Perfluorodecanoic acid; 10 mg/kg; oral; Female; Harlan Sprague Dawley.
Data set [22] concerns Rat. Briefly: concentration in plasma after dosing. The note with it: 3 h; dosed: Primidone; 80 mg/kg; oral; Female; F344.
The test system of data set [23] is Rat. In words: concentration in liver after dosing. The note with it: 1 h; dosed: Thiodiglycolic Acid; 20 mg/kg; iv; Female; Harlan Sprague Dawley.
Data set [24] concerns Rat. Briefly: concentration in liver after dosing. To be noted: 40 min; dosed: Thiodiglycolic Acid; 20 mg/kg; iv; Female; Harlan Sprague Dawley.
For data set [25], the system named is Rat. In words: concentration in heart after dosing. The note with it: 6.667 h; dosed: Thiodiglycolic Acid; 20 mg/kg; iv; Female; Harlan Sprague Dawley.
Data set [26] has as its system Rat. In words: concentration in liver after dosing. To be noted: 8 h; dosed: Thiodiglycolic Acid; 20 mg/kg; iv; Female; Harlan Sprague Dawley.
Data set [27] has as its system Rat. In words: concentration in thymus after dosing. To be noted: 2 h; dosed: Thiodiglycolic Acid; 20 mg/kg; iv; Male; Harlan Sprague Dawley.
Data set [28] deals with Rat. Briefly: concentration in heart after dosing. To be noted: 10 h; dosed: Thiodiglycolic Acid; 20 mg/kg; iv; Male; F344.
In data set [29] the test system is Rat. Briefly: concentration in heart after dosing. To be noted: 6.667 h; dosed: Thiodiglycolic Acid; 20 mg/kg; iv; Female; Harlan Sprague Dawley. The source holds these as a separate data set.
The subject of data set [30] is Rat. In words: concentration in heart after dosing. To be noted: 4 h; dosed: Thiodiglycolic Acid; 20 mg/kg; iv; Female; Harlan Sprague Dawley.
Data set [31] relates to Rat. In words: concentration in heart after dosing. The note with it: 1 h; dosed: Thiodiglycolic Acid; 20 mg/kg; iv; Male; Harlan Sprague Dawley.
The test system of data set [32] is Rat. In words: concentration in heart after dosing. To be noted: 2 h; dosed: Thiodiglycolic Acid; 20 mg/kg; iv; Female; Harlan Sprague Dawley.
The subject of data set [33] is Rat. Briefly: concentration in plasma after dosing. The note with it: dosed: dichloroacetic acid, 40 mg/kg, oral, Female, Harlan Sprague Dawley.
The subject of data set [34] is human. Briefly: concentration in plasma after dosing; negative times count back from the end of exposure. The note with it: dosed: trichloroethylene, 100 ppm, inhalation, duration: 4 hr, person. A digest of the protocol: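 Concentration-versus-time or amount-versus-time points were compiled from published in vivo toxicokinetic studies and from two structured collections. The studies were found by PubMed searching, classifier screening and manual review. Points were mostly digitised from plot screenshots with WebPlotDigitizer, otherwise copied from tables, and kept in the reported units. Dose, route, subject details and medium were curated by hand from each paper, and sampling and analytical methods follow each source and were often unreported.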

For data set [35], the system named is Rat. In words: concentration in plasma after dosing. To be noted: dosed: dichloroacetic acid, 40 mg/kg, oral, Female, Harlan Sprague Dawley. This is another data set of the same source.

For `Cc1cccc(Nc2cc(Cl)nc(SCC(=O)O)n2)c1C`, the concentration in plasma in data set [1] (0.5 h) came to 5100 ng/mL; in data set [1] (3 h) it was 342 ng/mL; in data set [2] (0.5 h), 1970 ng/mL; in data set [2] (10 h), 150 ng/mL; in data set [3], 426 ng/mL; in [4] it was 401 ng/mL. Also, the concentration in plasma in data set [5] was found to be 382 ng/mL.
With `ClCCOCOCCCl` [Bis 2-Chloroethoxy Methane], the concentration in thymus in data set [6] was 19.5 ng/g; in data set [7] it was 108 ng/g. This compound showed a concentration in liver in [8] of 2070 ng/g. The compound also yielded a concentration in plasma in data set [9] of 87.3 ng/mL.
Regarding `OCCC(F)(F)C(F)(F)C(F)(F)C(F)(F)C(F)(F)C(F)(F)C(F)(F)C(F)(F)F` [Fluorotelomer alcohol 8+2], the concentration in brain in data set [10] amounted to 4990 ng/g. For the same compound, the concentration in plasma in data set [11] (5 min) is 396 ng/mL; in data set [11] (3 h), 196 ng/mL; in data set [12] (0.75 h) it was 294 ng/mL; in data set [12] (12 h) it was 4.64 ng/mL. Also, in data set [13], the concentration in kidney turned out to be 4140 ng/g.
`CCCCOC(=O)c1ccccc1C(=O)O` [Mono-n-butyl phthalate]: the concentration in plasma in data set [14] was determined as 3050 ng/mL; in data set [15], 31200 ng/mL; in data set [16], 797 ng/mL; in [17], 16900 ng/mL; in data set [18], 2770 ng/mL.
For `O=C(O)C(F)(F)C(F)(F)C(F)(F)C(F)(F)C(F)(F)C(F)(F)C(F)(F)C(F)(F)C(F)(F)F` [Perfluorodecanoic acid], the concentration in kidney in data set [19] is 2580 ng/g. In data set [20], this compound returned a concentration in brain of 1220 ng/g. Further, the concentration in liver in data set [21] was found to be 6380 ng/g.
Regarding `CCC1(c2ccccc2)C(=O)NC(=O)NC1=O` [Phenobarbital], the concentration in plasma in data set [22] is 1000 ng/mL.
Consider `O=C(O)CSCC(=O)O` [Thiodiglycolic Acid], for which the concentration in liver in data set [23] came to 60100 ng/g; in [24] it was 10000 ng/g; in data set [26], 940 ng/g. The concentration in heart came to 262 ng/g in data set [25]; 483 ng/g in data set [28]; 308 ng/g in data set [29]; 620 ng/g in data set [30]; 1520 ng/g in data set [31]; 1640 ng/g in [32]. This compound also registered a concentration in thymus in data set [27] of 2260 ng/g.
As to `O=C(O)C(Cl)Cl` [dichloroacetic acid], the concentration in plasma in data set [33] (10 min) was found to be 3380 ng/mL; in data set [33] (1.5 h) it was 3320 ng/mL; in data set [34] (0 h) it was 8 ng/mL; in data set [34] (0.25 h) it was 5 ng/mL; in [34] (0.5 h), 5 ng/mL; in data set [34] (1.75 h), 4 ng/mL. Also, the concentration in plasma is 5 ng/mL in data set [34] (4 h); 5 ng/mL in [34] (12 h); 10 ng/mL in [34] (-1 h, during exposure); 4 ng/mL in [34] (-2 h, during exposure); 8110 ng/mL in data set [35] (20 min); 2680 ng/mL in data set [35] (2 h).

The record behind these values is EPA's CvTdb concentration-time database.
